# Assay results of several laboratories.
# Each line is one published result; the experiments were not run side by side. pIC50, pKi: −log10 of the molar value.
# Cyp2e1: Cytochrome P450 2E1 (Cyp2e1, Rattus norvegicus, UniProt P05182)
Structure (SMILES),target or system,assay,system,conditions,measurement,value
Cc1ncc2n1-c1ccc(Cl)cc1C(c1ccccc1F)=NC2,,metabolic stability,"male rat, liver microsomes",1 µM,microsomal CLint,> 250 µL/min/mg
O=C(O)C(F)(F)C(F)(F)C(F)(F)C(F)(F)C(F)(F)C(F)(F)C(F)(F)F,"Solute carrier organic anion transporter family member 1B3 (SLCO1B3, Homo sapiens, UniProt Q9NPD5)","transporter uptake, substrate",CHO,"1 min, pH 7.4",Km,91.6 µM
OCCCCO,Cyp2e1,"enzyme activity, inhibitor","Fischer 344 rat, liver microsomes","25 mM, 30 min",activity vs control,17%
NC(=O)c1c(NC(=O)c2cnn3c(C(F)(F)F)cc(-c4ccccc4)nc23)sc2c1CCCC2,Calu-3,"cell growth or viability, MTT",,48 h,CC50,> 125 µM
O=c1c(O[C@@H]2O[C@H](CO)[C@@H](O)[C@H](O)[C@H]2O)c(-c2ccc(O)cc2)oc2cc(O)cc(O)c12,MCF7,"cell growth or viability, WST-1",,,pIC50,4.80
CCN(CC)CCNC(=O)c1c(C)[nH]c(/C=C2\C(=O)Nc3ccc(F)cc32)c1C,Calu-3,"cell growth or viability, resazurin",,,CC50,45.7 µM
CCCCCn1nc(C(=O)Nc2cccc3ccccc23)c2ccccc21,,metabolic stability,"Sprague-Dawley rat, liver microsomes","1 µM, pH 7.4",microsomal CLint,430 µL/min/mg
C=CC(=O)Nc1cccc(-c2snc3cc(-c4ccc(N)c(OC)c4)cnc23)c1,Calu-3,"cell growth or viability, resazurin",,,CC50,> 60 µM
CC(C)(C)NC(=O)N[C@H](C(=O)N1C[C@H]2[C@@H]([C@H]1C(=O)NC(CC1CCC1)C(=O)C(N)=O)C2(C)C)C(C)(C)C (stereo partly shown),Calu-3,"cell growth or viability, MTT",,48 h,CC50,> 250 µM
N=c1c2c(-c3ccccc3)c(-c3ccccc3)n(Cc3ccccc3)c2ncn1[C@H]1CC[C@H](O)CC1,,,"female minipig, plasma","intravenous, 0.25 mg/kg, single dose",clearance,0.6 mL/min/kg
CCCCCn1cc(C(=O)Nc2cccc3ccccc23)c2ccccc21,,metabolic stability,"Sprague-Dawley rat, liver microsomes","1 µM, pH 7.4",microsomal CLint,310 µL/min/mg
C=CC1CO1 (stereo not shown),Cyp2e1,"enzyme activity, inhibitor","rat, liver microsomes",,pKi,4.62
COc1ccnc(C(=O)N[C@H]2COC(=O)[C@H](Cc3ccccc3)[C@@H](OC(=O)C(C)C)[C@H](C)OC2=O)c1OCOC(=O)C(C)C,,,rat,topical,LD50,> 5000 mg/kg
